Only some compounds are listed: those with a hit (about 3.7% of all), similar ones and a draw of the others.
KCNQ1 pot = potentiates or activates the human KCNQ1 potassium channel; CHO-K1 KCNQ1, thallium flux FluxOR fluorescence; hits give high values; B-score at 10 µM; hit rate 0.35% among 310,000; AID 2648;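 active = fluorescence ratio B-score, a plate-corrected score, at least three library SD, with initial intensity B-score within 5 SD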
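System: Stable KCNQ1 CHO-K1 line | Incubation: 90 min dye loading and 20 min compound exposure, both at room temperature | Measure: Ratio B score | Medium: Assay buffer for compound exposure, DMSO matched across wells | Compound dosing: Single-concentration screen | Probe or stimulus: K+/Tl+ depolarizing stimulus | Measured by: Kinetic FluxOR fluorescence, 10 s baseline plus 110 s post-stimulus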
KCNK9 block = inhibitors of human KCNK9 two-pore domain potassium channel. HEK293 KCNK9, FluxOR thallium flux fluorescence; hits give low values. B-score at 10 µM. hit rate 1.2% among 310,000. AID 488922;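 active = ratio B-score over 3 SD below the library mean, with starting fluorescence within 5 SD of its mean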;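 note: negative B-score means less thallium flux so channel inhibition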
Target sequence (Q9NPC2 whole entry, looked up, the tested form may be a part): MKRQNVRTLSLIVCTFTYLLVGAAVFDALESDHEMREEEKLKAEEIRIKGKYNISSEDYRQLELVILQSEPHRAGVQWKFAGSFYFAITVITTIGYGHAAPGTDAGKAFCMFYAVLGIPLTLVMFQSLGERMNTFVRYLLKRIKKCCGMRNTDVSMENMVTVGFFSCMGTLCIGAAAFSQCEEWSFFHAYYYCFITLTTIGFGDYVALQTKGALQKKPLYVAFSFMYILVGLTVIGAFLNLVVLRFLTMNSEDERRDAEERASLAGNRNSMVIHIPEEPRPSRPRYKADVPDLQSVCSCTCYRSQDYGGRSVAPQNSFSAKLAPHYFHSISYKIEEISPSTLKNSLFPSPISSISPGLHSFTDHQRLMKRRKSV
KCNQ1 inh = blocks the human KCNQ1 potassium channel; B-score at 10 µM; hit rate 1.3% among 310,000; CHO-K1 KCNQ1, FluxOR thallium flux fluorescence; hits give high values; P51787;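 active = compounds whose thallium flux B-score, printed positive for inhibition, exceeds three library SD while starting fluorescence stays within three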;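 note: channel opened by potassium depolarization with thallium stimulus after 20 min compound exposure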
KCNK3 inh = human KCNK3 channel inhibition, primary screen; CHO-KCNK3 thallium flux, FluxOR fluorescence; hits give low values; O14649; hit rate 0.84% among 340,000; B-score at 10 µM;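 active = B-score under library mean minus 4 SD, starting fluorescence ratio at most library mean plus 5 SD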;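 note: more negative B-score means stronger inhibition of thallium flux through KCNK3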
Kir21 block = Kir2.1 (mouse) channel inhibition; P35561; HEK293-Kir2.1, FluxOR thallium flux fluorescence; hits give low values; B-score at 10 µM; hit rate 0.85% among 310,000; AID 1672;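 active = fluorescence ratio B-score at or below minus 3 SD of library scores, with starting-brightness B-score within 2 SD, cut at about -4.2 in these data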;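 note: channel flux triggered by added potassium and thallium sulfate stimulus; B-score of peak minus minimum fluorescence over baseline after thallium stimulus; more negative B-score means stronger Kir2.1 block with less thallium influx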
hERG rescue = compounds protecting human hERG from proarrhythmic drug block; Q12809; CHO-hERG, FluxOR thallium flux, dofetilide IC70 present; activation (rescue from dofetilide block), less the hit threshold, % at 10 µM; hit rate 0.51% among 310,000;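 active = activation above the mean of controls blocked by dofetilide plus 5 SD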;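 note: thallium influx through hERG after potassium depolarization seen as dye fluorescence rise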
KCNK9 inh conf = human KCNK9 inhibitor confirmation | shares compounds with KCNK9 block | HEK293 KCNK9 cells, FluxOR thallium flux fluorescence | inhibition, % at 10 µM | hit rate 43% among 4,900;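 active = thallium signal inhibited by more than 5 SD of the compound-free buffer control wells, on both duplicate plates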
Kir2-1 spec = tests whether KCNK9 modulators also affect mouse Kir2.1. shares compounds with KCNK9 block. Kir2.1 cells, FluxOR thallium flux fluorescence. inhibition, % at 10 µM. hit rate 4% among 4,900. AID 492993;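 active = thallium signal drop more than 5 SD beyond the mean of the no-compound control wells, seen in both duplicate plates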;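 note: signal is fluorescence rise after thallium addition divided by baseline fluorescence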
HEK293 Tl ctr = second counter-screen for KCNK9 modulators: effect in non-induced cells. non-induced KCNK9-HEK293, FluxOR thallium flux. shares compounds with KCNK9 block. AID 492997. inhibition, % at 10 µM. hit rate 40% among 4,900;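 active = thallium signal drop beyond 5 SD of the untreated control mean, on both duplicate plates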
A number is an active result; n = inactive; x = not tested or not shown.

SMILES	KCNQ1 pot	KCNK9 block	KCNQ1 inh	KCNK3 inh	Kir21 block	hERG rescue	KCNK9 inh conf	Kir2-1 spec	HEK293 Tl ctr
CC(C)N(Cc1ccccc1)C(=O)COC(=O)c1cc[n+]([O-])cc1	x	x	x	n	x	x	x	x	x
Cc1cc(C(=O)CSc2nnc(N)s2)c(C)n1Cc1cccs1	n	n	n	n	n	n	x	x	x
Cc1ccc(NS(=O)(=O)c2cc(C(=O)N3CCc4ccccc4C3)ccc2Cl)cc1	n	-12.5	n	n	n	n	n	n	25.5%
Cc1[nH]n(-c2ccccc2)c(=O)c1C(c1cccc([N+](=O)[O-])c1)c1c(C)[nH]n(-c2ccccc2)c1=O	n	n	n	n	n	n	x	x	x
O=[N+]([O-])c1ccc(C2CCCC/C2=N/OCc2ccc(F)cc2)c([N+](=O)[O-])c1 (stereo not drawn)	n	-8.23	n	n	n	n	75.5%	n	32.5%
Cc1noc(C)c1NC(=O)N(C)C[C@@H]1Oc2ccc(NC(=O)CCC(F)(F)F)cc2CC(=O)N([C@@H](C)CO)C[C@@H]1C	x	x	x	n	x	x	x	x	x
CSc1nc2ccc3nc(NC(=O)c4ccc(C)cc4)sc3c2s1	n	n	n	n	n	n	x	x	x
Oc1ccc2ccccc2c1CN1CCN(C/C=C/c2ccccc2)CC1	n	n	n	n	n	n	n	n	n
O=C(CCN1CCC(c2ccccc2)C1)c1ccccc1 (stereo not drawn)	n	n	n	n	n	n	x	x	x
CCOC(=O)c1ccc(N/C(=N\S(=O)(=O)c2ccccc2C)c2ccccc2)cc1	n	-8.43	n	n	n	n	39.0%	n	28.5%
COC(=O)c1cc(NC(=O)CN(c2ccccc2OC)S(=O)(=O)c2ccccc2)ccc1Cl	n	-15	n	n	n	n	64%	n	n
CCCCn1c(N)c(N(CC(C)C)C(=O)c2cc(S(=O)(=O)N3CCOCC3)ccc2Cl)c(=O)[nH]c1=O	n	n	n	n	n	n	x	x	x
COc1ccccc1CN(Cc1cc2cc(C)ccc2[nH]c1=O)Cc1nnnn1Cc1ccco1	n	-8.7	n	n	n	n	n	n	36%
Cc1cccc(N2CCN(C(=O)C3CCC(=O)N(C4CC4)C3)CC2)c1C (stereo not drawn)	n	n	n	n	n	n	x	x	x
O=C(OCC(=O)N1CCCc2ccccc21)c1cccc(C(F)(F)F)c1	n	n	n	n	n	n	n	n	n
COc1ccc(Cn2nc(-c3ccccc3)c(N3CCCCC3)cc2=O)cc1	n	-16.5	7	n	n	n	n	n	28.0%
COCCN(Cc1nc(C(c2ccccc2)c2ccccc2)no1)C(C)C	n	-8.7	n	n	n	n	n	n	n
O=C(NCc1ccncc1)C(=O)N/N=C/c1ccc(OCc2ccccc2)cc1	n	n	n	n	n	n	x	x	x
COc1ccccc1/C=C(/CC(=O)NCc1ccc(F)cc1)c1nc2ccccc2s1	n	-16.2	n	n	n	n	65.5%	n	36.5%
COc1ccc(CCC(C)NCc2ccc(C(F)(F)F)cc2)cc1 (stereo not drawn)	n	n	n	n	n	n	x	x	x
CCN(CC)S(=O)(=O)c1ccc(Cl)c(C(=O)NNC(=O)c2csc(N3CCOCC3)n2)c1	x	x	x	n	x	x	x	x	x
CCn1nc(C(=O)OCC(=O)c2cc(C)n(Cc3cccs3)c2C)c2ccccc2c1=O	n	n	n	n	n	n	n	n	n
O=C(NCCOc1ccccc1)c1cc([N+](=O)[O-])ccc1N1CCOCC1	x	x	x	n	x	x	x	x	x
CSc1nnc(C)c(/C=C/NOCc2ccc(Cl)cc2)n1	n	n	n	n	n	n	x	x	x
COc1ccc(-n2c(=O)c3c(C)c(C)sc3n(Cc3ccc(F)cc3)c2=O)c(OC)c1	n	n	n	n	n	n	x	x	x
SMILES	KCNQ1 pot	KCNK9 block	KCNQ1 inh	KCNK3 inh	Kir21 block	hERG rescue	KCNK9 inh conf	Kir2-1 spec	HEK293 Tl ctr
CCN(CC)c1nc(C)nc2c1cnn2CCc1ccccc1	n	n	n	n	n	n	n	n	n
CCN(CC)CCOc1ccc(/C(=C(/Cl)c2ccccc2)c2ccccc2)cc1	n	n	8	n	n	n	n	n	n
O=C(CCCc1nc2ccccc2s1)NCc1ccccc1	n	n	n	n	n	n	x	x	x
CCOc1ccc(-c2nc(CSCC(=O)NC3CCCc4ccccc43)c(C)o2)cc1 (stereo not drawn)	n	-8.3	6	n	n	n	43.5%	n	42.0%
CCOc1ccc(CCNC(=O)CSc2nnnn2C)cc1OCC	n	-13	n	n	n	n	n	n	n
CCN(CC)S(=O)(=O)c1ccc(Cl)c(OC)c1	n	n	n	n	n	n	x	x	x
COC(=O)CC1(C(=O)OC)Oc2ccc(Br)cc2C(=O)N1c1cc(Cl)c(Cl)cc1Cl (stereo not drawn)	n	-8.55	n	n	n	n	25.0%	n	42.5%
CC1CCN(C(=O)C(C)OC(=O)CSc2ccc([N+](=O)[O-])cc2)CC1 (stereo not drawn)	x	x	x	n	x	x	x	x	x
COc1cc(NC(=O)CCc2nnc3ccc(N4CCC5(CC4)OCCO5)nn23)cc(OC)c1	n	n	n	n	n	n	x	x	x
O=C(NC1CCCC1)C(c1ccncc1)N(C(=O)c1csnn1)C1CCCC1 (stereo not drawn)	n	n	n	n	n	n	x	x	x
CC1(C)Cc2c(sc(NC(=O)C(=O)NCC3CCCO3)c2C(N)=O)CO1 (stereo not drawn)	n	n	n	n	n	n	x	x	x
O=C(O)CC1(CC(=O)NCc2ccc(C(F)(F)F)cc2)CCCCC1	n	n	n	n	n	n	x	x	x
CC(Oc1ccc(Br)cc1)c1nc2c3ccccc3nc(=S)n2[nH]1 (stereo not drawn)	10	n	n	n	n	n	n	n	n
CCCCN(C1CCS(=O)(=O)C1)S(=O)(=O)c1ccc(OC)cc1 (stereo not drawn)	n	n	n	n	n	n	x	x	x
CN(C)c1ccc(C(=O)/C=C/c2cccnc2)cc1	n	n	n	n	n	n	x	x	x
Cc1cccc(OCCCC(=O)N2CCCc3ccccc32)c1C	n	n	n	n	n	n	n	n	n
CC1=C(C(=O)N2CCCC(N3CCN(c4cccc(C(F)(F)F)c4)CC3)C2)OCCO1 (stereo not drawn)	n	n	n	n	n	n	n	n	n
O=C(NCc1cc(Br)cc(Br)c1OC(=O)c1ccccc1[N+](=O)[O-])c1ccccc1	n	-9.9	n	n	n	n	62%	n	34%
CCOc1ccc(C(C)=O)cc1CSc1nnc(-c2ccoc2C)n1N	n	-9.2	n	n	n	n	45%	n	30%
CCCCCCCc1ccc(-c2ccc(O)cc2)nc1	n	n	n	n	n	n	n	n	n
C/C(=N\NC(=S)NC(C)C)c1ccccc1	n	n	n	n	n	n	x	x	x
COc1ccc(CN2CCCC(C(=O)c3ccc(Cl)cc3)C2)cc1Cn1cccn1 (stereo not drawn)	n	n	n	n	n	n	n	n	n
CCCCOc1cccc(C(=O)NC(=S)Nc2cccc(C(F)(F)F)c2)c1	n	n	n	n	n	n	n	n	n
O=C1CCC(/C=C/c2ccccc2)=NN1Cc1ccc(F)cc1	n	n	n	n	n	n	n	n	n

Compound activity as filed in PubChem BioAssay.
